Rows were chosen to be rich in hits. Some 5.8% of all compounds tested hit in one or more screens of this group.
T cruzi growth-1 – inhibitors of T. cruzi proliferation. T. cruzi beta-gal in NIH3T3, GalScreen luminescence, 90 h. inhibition, % at 8.34 µM. 77,000 tested, 5.9% active. AID 624255;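 active = mean inhibition above about 93%, with at least 55% of replicates each passing it, limit read from the data, passing the limit was not always enough; inconclusive = only one of those two conditions holds; inactive = neither condition holds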
Pf Dd2 inh – inhibitors of Plasmodium falciparum Dd2 growth; activity change, % at 10 µM; 94,000 tested, 2.3% active; P. falciparum Dd2 growth, SYBR Green, 72 h; active compounds read low; AID 1159554; in the data active = activity change below about -80%; inconclusive = no clear call, values can overlap the other calls
IDH1 mut inh – IDH1 R132H (human) inhibition. AID 624101. IDH1 R132H reductase, diaphorase/resazurin fluorescence, 60 min. inhibition, % at 10 µM. 70,000 tested, 0.18% active. O75874; in the data active = inhibition above about 34%; inconclusive = no clear call, values can overlap the other calls; inactive = below about 11%
Target sequence (O75874 whole entry R132H): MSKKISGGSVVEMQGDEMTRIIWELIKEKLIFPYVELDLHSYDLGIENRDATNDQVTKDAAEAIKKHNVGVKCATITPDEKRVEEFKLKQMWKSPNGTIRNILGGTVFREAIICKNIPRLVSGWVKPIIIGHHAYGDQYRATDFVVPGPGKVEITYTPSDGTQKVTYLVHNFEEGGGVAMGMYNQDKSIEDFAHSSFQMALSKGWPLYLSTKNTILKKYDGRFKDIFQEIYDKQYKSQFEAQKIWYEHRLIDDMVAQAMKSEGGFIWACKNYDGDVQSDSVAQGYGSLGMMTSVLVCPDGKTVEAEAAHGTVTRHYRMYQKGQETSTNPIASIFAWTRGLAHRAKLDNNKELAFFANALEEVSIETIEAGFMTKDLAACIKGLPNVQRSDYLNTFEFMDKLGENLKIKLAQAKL
KDM4C inh – inhibitors of human demethylase GASC-1 KDM4C; Q9H3R0; GST-KDM4C 2-372, H3K9me3 peptide, LANCE TR-FRET; inhibition, % at 12.5 µM; 96,000 tested, 0.15% active;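 active = mean replicate inhibition above about 25%, with at least 55% of replicates also reaching it, limit read from the data, passing the limit was not always enough; inconclusive = only one of those two conditions met; inactive = neither condition met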
Target sequence (Q9H3R0 2-372 limits assumed): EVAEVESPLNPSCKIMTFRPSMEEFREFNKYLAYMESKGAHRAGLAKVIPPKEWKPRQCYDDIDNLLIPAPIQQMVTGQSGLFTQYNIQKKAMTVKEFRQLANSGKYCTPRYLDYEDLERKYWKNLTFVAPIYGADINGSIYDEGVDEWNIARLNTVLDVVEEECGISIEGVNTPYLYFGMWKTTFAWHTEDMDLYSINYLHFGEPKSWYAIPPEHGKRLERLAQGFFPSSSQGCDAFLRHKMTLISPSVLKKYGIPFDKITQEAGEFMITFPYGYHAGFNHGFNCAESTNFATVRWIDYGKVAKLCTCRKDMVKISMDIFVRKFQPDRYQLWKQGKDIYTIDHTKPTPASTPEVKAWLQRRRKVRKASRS
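Test system: N-terminal GST-fused human GASC-1 (KDM4C) fragment, residues 2-372; quantity: GASC-1 enzyme at 10 nM final in reaction; dosing: single dose; schedule: 30 min demethylation and 1 h detection at room temperature; signal: LANCE TR-FRET, excitation 340 nm, emissions 618 and 671 nm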
T cruzi growth-2 – blocks T. cruzi growth in NIH3T3 host cells. shares compounds with T cruzi growth-1. T. cruzi beta-gal in NIH3T3, GalScreen luminescence, 90 h. inhibition, % at 8.35 µM. 5,600 tested, 72% active;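 active = mean replicate inhibition above about 95% and at least 55% of replicates individually reaching it, limit read from the data; inconclusive = only one of the two criteria is met; inactive = neither criterion is met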
T cruzi growth-3 – Trypanosoma cruzi proliferation inhibition. shares compounds with T cruzi growth-1. T. cruzi beta-gal in NIH3T3, GalScreen luminescence, 90 h. inhibition, % at 2.09 µM. 5,600 tested, 21% active;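 active = mean inhibition above about 95%, with at least 55% of replicates also reaching it, limit read from the data; inconclusive = meets just one of the two conditions; inactive = meets neither condition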
3T3 cytotox – NIH/3T3 (mouse) viability loss | shares compounds with T cruzi growth-1 | NIH/3T3 viability, CellTiter-Glo ATP luminescence, 90 h | cytotoxicity (signal decrease), % at 8.35 µM | 5,600 tested, 14% active | AID 651742;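 active = mean signal decrease across replicates above about 35% based on untreated-well scatter, with enough replicates individually passing, limit read from the data; inconclusive = no rule stated though some were filed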
NIH3T3 tox 2 – cytotoxicity in mouse NIH/3T3 fibroblasts. NIH/3T3 viability, CellTiter-Glo ATP luminescence, 90 h. 5,600 tested, 56% active. inhibition, % at 24.9 µM. shares compounds with T cruzi growth-1;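 active = mean loss of cell viability signal at or above a set limit, and enough replicates individually reaching it; inconclusive = meets only the mean limit or only the replicate share; inactive = meets neither condition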
Of the large screens only hits and unclear results are named; the others gave an inactive call (follow-up assays come after a bar, where shown).

C[C@@H]1CCCCO[C@@H](CN(C)Cc2ccc(C(=O)O)cc2)[C@@H](C)CN([C@@H](C)CO)C(=O)c2cc(NC(=O)C3CCCCC3)ccc2O1	none
CCCN(C)C[C@@H]1Oc2cc(C#Cc3ccccc3F)ccc2S(=O)(=O)N([C@@H](C)CO)C[C@H]1C	T cruzi growth-1 inconclusive | T cruzi growth-2 107 | T cruzi growth-3 inactive | 3T3 cytotox inactive | NIH3T3 tox 2 105
C[C@@H]1CN([C@H](C)CO)C(=O)c2cc(NC(=O)Nc3ccccc3)ccc2O[C@H]1CN(C)Cc1ccc(C(F)(F)F)cc1	none
COc1cc(Cl)c(/C=N/NC(=O)c2ccc(C(=O)NO)cc2)c(Cl)c1OC	none (no result: T cruzi growth-1, Pf Dd2 inh, KDM4C inh)
C[C@H]1CCCCO[C@H](CN(C)S(=O)(=O)c2ccc(Cl)cc2)[C@@H](C)CN([C@@H](C)CO)C(=O)c2cc(NC(=O)CCC(F)(F)F)ccc2O1	T cruzi growth-1 105 | T cruzi growth-2 103 | T cruzi growth-3 inactive | 3T3 cytotox inactive | NIH3T3 tox 2 inactive
CCc1cnc(N2[C@@H](C#N)[C@@H](c3ccc(C4=CCCC4)cc3)[C@@H]2CO)s1	T cruzi growth-1 96.1 (no result: IDH1 mut inh) | T cruzi growth-2 104.7 | T cruzi growth-3 inactive | 3T3 cytotox inactive | NIH3T3 tox 2 42.2
Cc1ccc(S(=O)(=O)Nc2ccc3c(c2)CC(=O)N([C@H](C)CO)C[C@H](C)[C@@H](CN(C)Cc2ccc4c(c2)OCO4)O3)cc1	T cruzi growth-1 106 | T cruzi growth-2 104 | T cruzi growth-3 99 | 3T3 cytotox inactive | NIH3T3 tox 2 25
COc1ccccc1C#Cc1ccc2c(c1)O[C@@H](CN(C)Cc1cncnc1)[C@@H](C)CN([C@@H](C)CO)S2(=O)=O	none
COc1ccccc1S(=O)(=O)N(C)C[C@H]1Oc2cc(C#CCC3CCCC3)ccc2S(=O)(=O)N([C@H](C)CO)C[C@@H]1C	none (no result: T cruzi growth-1)
C[C@@H]1CCCCO[C@@H](CN(C)S(=O)(=O)c2ccc(F)cc2)[C@H](C)CN([C@@H](C)CO)C(=O)c2cc(NS(=O)(=O)c3ccc(F)cc3)ccc2O1	T cruzi growth-1 109 (no result: IDH1 mut inh) | T cruzi growth-2 106 | T cruzi growth-3 inactive | 3T3 cytotox inactive | NIH3T3 tox 2 inactive
C[C@H]1CN([C@@H](C)CO)C(=O)c2cccc(NC(=O)CCCCCC(=O)Nc3ccccc3N)c2O[C@@H]1CN(C)C(=O)Nc1ccc(F)cc1	none (no result: T cruzi growth-1)
COc1ccccc1C#Cc1ccc2c(c1)O[C@H](CN(C)Cc1ccccc1)[C@@H](C)CN([C@@H](C)CO)S2(=O)=O	T cruzi growth-1 121.2 | T cruzi growth-2 98.6 | T cruzi growth-3 111.0 | 3T3 cytotox inactive | NIH3T3 tox 2 99.5
CC(C)NC(=O)N(C)C[C@H]1OCCCC[C@@H](C)Oc2ccc(NC(=O)c3ccncc3)cc2C(=O)N([C@H](C)CO)C[C@@H]1C	T cruzi growth-1 95.7 | T cruzi growth-2 inactive | T cruzi growth-3 inactive | 3T3 cytotox inactive | NIH3T3 tox 2 inactive
C/C=C/c1cnc2c(c1)C(=O)N([C@H](C)CO)C[C@H](C)[C@@H](CN(C)Cc1ccccc1F)O2	none (no result: T cruzi growth-1)
C[C@@H]1CCCCO[C@@H](CN(C)S(=O)(=O)c2ccc(F)cc2)[C@H](C)CN([C@H](C)CO)C(=O)c2cc(NS(=O)(=O)c3ccc(F)cc3)ccc2O1	none
CO[C@H]1CN(C)C(=O)c2cc(NC(=O)c3ccc(Oc4ccccc4)cc3)ccc2OC[C@@H](C)NC[C@H]1C	none
C[C@@H]1CN([C@H](C)CO)C(=O)c2cc(NS(=O)(=O)c3ccc(Cl)cc3)ccc2O[C@@H](C)CCCCO[C@@H]1CN(C)C(=O)C1CCCCC1	T cruzi growth-1 inconclusive | T cruzi growth-2 99.7 | T cruzi growth-3 inactive | 3T3 cytotox inactive | NIH3T3 tox 2 80.4
C[C@@H]1CCCCO[C@@H](CN(C)Cc2ccc(C(F)(F)F)cc2)[C@@H](C)CN([C@H](C)CO)C(=O)c2cc(NC(=O)Cc3ccccc3)ccc2O1	none (no result: IDH1 mut inh)
C[C@H]1CCCCO[C@@H](CN(C)Cc2ccccc2)[C@@H](C)CN([C@@H](C)CO)C(=O)c2cc(NC(=O)Nc3cccc4ccccc34)ccc2O1	T cruzi growth-1 109.3 | T cruzi growth-2 inconclusive | T cruzi growth-3 100.2 | 3T3 cytotox inactive | NIH3T3 tox 2 38.2
N#C[C@H]1[C@@H](c2ccc(C3=CCCCC3)cc2)[C@H](CO)N1S(=O)(=O)c1ccccc1	T cruzi growth-1 97 (no result: IDH1 mut inh) | T cruzi growth-2 97 | T cruzi growth-3 inactive | 3T3 cytotox 41 | NIH3T3 tox 2 100
Cc1nc(SCC(=O)Nc2c(C)cccc2C)n[nH]1	none (no result: T cruzi growth-1, Pf Dd2 inh, KDM4C inh)
C[C@H](CO)N1C[C@H](C)[C@H](CN(C)C(=O)C2CCCCC2)OCCCC[C@H](C)Oc2ccc(NS(=O)(=O)c3ccc(Cl)cc3)cc2C1=O	none (no result: IDH1 mut inh)
COCC#Cc1ccc([C@@H]2[C@@H](CO)N3CCCCN(C(=O)CN(C)C)C[C@H]23)cc1	T cruzi growth-1 106.3 (no result: IDH1 mut inh) | T cruzi growth-2 inactive | T cruzi growth-3 inactive | 3T3 cytotox inactive | NIH3T3 tox 2 inactive
CC(C)NC(=O)Nc1cccc2c1O[C@H](CN(C)C(=O)Nc1ccc(C(F)(F)F)cc1)[C@@H](C)CN([C@H](C)CO)C2=O	none (no result: IDH1 mut inh)
C[C@@H]1CN([C@H](C)CO)C(=O)c2cc(NC(=O)C3CCCCC3)ccc2O[C@@H](C)CCCCO[C@H]1CN(C)Cc1ccc(C(F)(F)F)cc1	T cruzi growth-1 inconclusive, Pf Dd2 inh inconclusive (no result: IDH1 mut inh) | T cruzi growth-2 101 | T cruzi growth-3 109 | 3T3 cytotox inactive | NIH3T3 tox 2 49
COC(=O)CCCCCCC(=O)N/N=C/C1=CC[C@H]2C[C@@H]1C2(C)C	none (no result: T cruzi growth-1, Pf Dd2 inh, KDM4C inh)
C[C@@H]1CN([C@H](C)CO)C(=O)c2cc(NC(=O)Nc3cccc4ccccc34)ccc2O[C@@H]1CN(C)Cc1ccc(Cl)c(Cl)c1	T cruzi growth-1 inconclusive | T cruzi growth-2 inactive | T cruzi growth-3 inactive | 3T3 cytotox 36.4 | NIH3T3 tox 2 25.2
COCC#Cc1ccc([C@H]2[C@H]3CN(C(=O)CN(C)C)CCCCN3[C@H]2CO)cc1	none (no result: IDH1 mut inh)
C[C@H]1CN([C@@H](C)CO)C(=O)c2cc(NS(=O)(=O)c3ccc(Cl)cc3)ccc2O[C@@H]1CN(C)Cc1ccc(Oc2ccccc2)cc1	T cruzi growth-1 inconclusive | T cruzi growth-2 108.4 | T cruzi growth-3 inactive | 3T3 cytotox inactive | NIH3T3 tox 2 105.0
COc1ccc(S(=O)(=O)N(C)C[C@@H]2Oc3cc(-c4cccc(F)c4)ccc3S(=O)(=O)N([C@@H](C)CO)C[C@H]2C)cc1	Pf Dd2 inh inconclusive (no result: T cruzi growth-1)
CCOC(=O)c1c(NC(=O)c2ccc(C)c(S(=O)(=O)N3CCCCCC3)c2)sc(C)c1C	none (no result: T cruzi growth-1, Pf Dd2 inh, KDM4C inh)
C[C@H](CO)N1C[C@H](C)[C@H](CN(C)C(=O)Nc2ccc(C(F)(F)F)cc2)Oc2c(NC(=O)c3nc4ccccc4s3)cccc2C1=O	T cruzi growth-1 inconclusive (no result: IDH1 mut inh) | T cruzi growth-2 102.7 | T cruzi growth-3 inactive | 3T3 cytotox 44.6 | NIH3T3 tox 2 80.0
